Laboratory results: ChEMBL document CHEMBL1123363, “(5-Amino-1,3-dimethyl-1H-pyrazol-4-yl)(2-fluorophenyl)methanones . A series of novel potential antipsychotic agents” (J Med Chem, 1986)

Assays:
Canis familiaris = assay: Emesis test in dogs was determined when dose administered per orally; format: functional; conditions: Canis lupus familiaris, po; read-out: MED
Summary of the method: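 Fasted dogs (7–12 kg), normally three per dose, were dosed orally and observed hourly for up to 6 h for emesis and other autonomic or behavioural signs. The minimal effective dose was the lowest dose producing emesis in any animal.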

Adenosine receptor A1 = biological target: T1, Adenosine receptor A1 (Rattus norvegicus, UniProt P25099); assay: Binding affinity towards rat brain adenosine A1 receptor using [3H]- CHA
T1 sequence (P25099 whole entry): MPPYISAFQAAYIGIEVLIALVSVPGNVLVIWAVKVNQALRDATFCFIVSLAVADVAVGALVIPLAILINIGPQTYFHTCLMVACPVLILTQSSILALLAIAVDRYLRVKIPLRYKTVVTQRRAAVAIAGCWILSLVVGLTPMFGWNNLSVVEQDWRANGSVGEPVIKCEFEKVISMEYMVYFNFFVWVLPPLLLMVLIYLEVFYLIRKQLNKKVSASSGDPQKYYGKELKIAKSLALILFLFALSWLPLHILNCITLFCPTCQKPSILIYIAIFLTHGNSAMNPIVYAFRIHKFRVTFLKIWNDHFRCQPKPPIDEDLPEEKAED
Summary of the method: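 Adenosine A1 binding in membranes of rat whole brain minus brain stem and cerebellum (male Long-Evans, 150–250 g), using [3H]-CHA at 1.0 nM final. Theophylline at 1 mM final was the reference. IC50 from four or five concentrations by nonlinear fit.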

[1] = biological target: Dopamine receptor (Rattus norvegicus) (UniProt P25115+P19020+P30729+P18901+P61169); assay: Compound was tested for its effect on Dopamine turnover in rat at dose of 10+/-250 mg/kg; format: functional, organism-based; conditions: in the assay text read “64+/-250 mg/kg” for “10+/-250 mg/kg”
Summary of the method: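 Male Long-Evans rats were given vehicle or agent ip 30 min before α-methyl-p-tyrosine (250 mg/kg) and killed 4 h after it. Brain NE and DA were isolated on Sephadex G-10 and measured spectrofluorometrically. Values are percent of vehicle-treated, with at least five determinations per value.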

Rattus norvegicus = assay: Inhibition of conditional avoidance in rats after peroral administration; format: functional; conditions: po
Summary of the method: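 Fasted male Wistar rats (150–250 g) were trained to jump to a platform at a buzzer to avoid grid shock (1.1 mA/s). After oral dosing they were tested every 20 min for 6 h over 19 trials, 10 rats per dose, each rat used once. Peak effect was the mean of the four consecutive trials with the largest effect, computed from response latency. ED50 read graphically from at least three doses.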

Row | Compound | minimal effective dose (Canis familiaris) | IC50 (Adenosine receptor A1) | Control [1] | ED50 (Rattus norvegicus)
1 | Cc1nn(C)c(NC(=O)CNCCCN2CCCCC2C)c1C(=O)c1ccccc1F (centres undefined) | 56 mg/kg | > 10 µM | 45.6% | 
2 | CCN(CC)CC(=O)Nc1c(C(=O)c2ccccc2F)c(C)nn1C |  |  |  | 18 mg/kg
